Reference: ChEMBL document CHEMBL2321753, “Synthesis and biological evaluation of radioiodinated quinacrine-based derivatives for SPECT imaging of Aβ plaques” (Eur J Med Chem, 2013)
pKd: −log10 of the molar value.

Columns and labels:
[1] = test system: Brain; assay: Ratio of drug level in brain after 2 mins to brain after 60 mins in ddY mouse brain at 0.1 to 0.4 uCi, iv; format: ADME, organism-based; conditions: in vivo
Outline: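 ddY mice (5 weeks, 22–25 g) given [125I]ligand (0.1–0.4 µCi) iv in PBS/DMSO. Brain radioactivity (% dose/g) measured by gamma counting at 2 and 60 min, and the 2 min/60 min ratio taken as a washout index.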

[2] = test system: Heart; assay: Biodistribution in ddY mouse heart at 0.1 to 0.4 uCi, iv after 60 mins by gamma counting; format: ADME, organism-based; conditions: in vivo, 1 h
Outline: (§1)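 [125I]ligand (0.1–0.4 µCi) in 100 µL PBS (pH 7.4) containing 30 µL DMSO, injected into the tail vein of ddY mice (5 weeks, 22–25 g). Mice sacrificed at 2, 10, 30 and 60 min. Organs removed, weighed and gamma-counted. Values are % injected dose per gram, except stomach as % dose per organ. Mean (SD) of 3–6 mice per time point.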

[3] = test system: Pancreas; assay: Biodistribution in ddY mouse pancreas at 0.1 to 0.4 uCi, iv after 60 mins by gamma counting; format: ADME, organism-based; conditions: in vivo, 1 h; outline: as §1
[4] = test system: Stomach; assay: Biodistribution in ddY mouse stomach assessed per organ at 0.1 to 0.4 uCi, iv after 60 mins by gamma counting; format: ADME, organism-based; conditions: in vivo, 1 h; outline: as §1
[5] = test system: Lung; assay: Biodistribution in ddY mouse lung at 0.1 to 0.4 uCi, iv after 60 mins by gamma counting; format: ADME, organism-based; conditions: in vivo, 1 h; outline: as §1
[6] = test system: Spleen; assay: Biodistribution in ddY mouse spleen at 0.1 to 0.4 uCi, iv after 60 mins by gamma counting; format: ADME, organism-based; conditions: in vivo, 1 h; outline: as §1
[7] = test system: Intestine; assay: Biodistribution in ddY mouse intestine at 0.1 to 0.4 uCi, iv after 60 mins by gamma counting; format: ADME, organism-based; conditions: in vivo, 1 h; outline: as §1
[8] = test system: Kidney; assay: Biodistribution in ddY mouse kidney at 0.1 to 0.4 uCi, iv after 60 mins by gamma counting; format: ADME, organism-based; conditions: in vivo, 1 h; outline: as §1
[9] = test system: Liver; assay: Biodistribution in ddY mouse liver at 0.1 to 0.4 uCi, iv after 60 mins by gamma counting; format: ADME, organism-based; conditions: in vivo, 1 h; outline: as §1
[10] = test system: Brain; assay: Biodistribution in ddY mouse brain at 0.1 to 0.4 uCi, iv after 60 mins by gamma counting; format: ADME, organism-based; conditions: in vivo, 1 h; outline: as §1
[11] = test system: Blood; assay: Biodistribution in ddY mouse blood at 0.1 to 0.4 uCi, iv after 60 mins by gamma counting; format: ADME, organism-based; conditions: in vivo, 1 h; outline: as §1
[12] = test system: Heart; assay: Biodistribution in ddY mouse heart at 0.1 to 0.4 uCi, iv after 30 mins by gamma counting; format: ADME, organism-based; conditions: in vivo, 0.5 h; outline: as §1
[13] = test system: Pancreas; assay: Biodistribution in ddY mouse pancreas at 0.1 to 0.4 uCi, iv after 30 mins by gamma counting; format: ADME, organism-based; conditions: in vivo, 0.5 h; outline: as §1
[14] = test system: Stomach; assay: Biodistribution in ddY mouse stomach assessed per organ at 0.1 to 0.4 uCi, iv after 30 mins by gamma counting; format: ADME, organism-based; conditions: in vivo, 0.5 h; outline: as §1
[15] = test system: Lung; assay: Biodistribution in ddY mouse lung at 0.1 to 0.4 uCi, iv after 30 mins by gamma counting; format: ADME, organism-based; conditions: in vivo, 0.5 h; outline: as §1
[16] = test system: Spleen; assay: Biodistribution in ddY mouse spleen at 0.1 to 0.4 uCi, iv after 30 mins by gamma counting; format: ADME, organism-based; conditions: in vivo, 0.5 h; outline: as §1
[17] = test system: Intestine; assay: Biodistribution in ddY mouse intestine at 0.1 to 0.4 uCi, iv after 30 mins by gamma counting; format: ADME, organism-based; conditions: in vivo, 0.5 h; outline: as §1
[18] = test system: Kidney; assay: Biodistribution in ddY mouse kidney at 0.1 to 0.4 uCi, iv after 30 mins by gamma counting; format: ADME, organism-based; conditions: in vivo, 0.5 h; outline: as §1
[19] = test system: Liver; assay: Biodistribution in ddY mouse liver at 0.1 to 0.4 uCi, iv after 30 mins by gamma counting; format: ADME, organism-based; conditions: in vivo, 0.5 h; outline: as §1
[20] = test system: Brain; assay: Biodistribution in ddY mouse brain at 0.1 to 0.4 uCi, iv after 30 mins by gamma counting; format: ADME, organism-based; conditions: in vivo, 0.5 h; outline: as §1
[21] = test system: Blood; assay: Biodistribution in ddY mouse blood at 0.1 to 0.4 uCi, iv after 30 mins by gamma counting; format: ADME, organism-based; conditions: in vivo, 0.5 h; outline: as §1
[22] = test system: Heart; assay: Biodistribution in ddY mouse heart at 0.1 to 0.4 uCi, iv after 10 mins by gamma counting; format: ADME, organism-based; conditions: in vivo; outline: as §1
[23] = test system: Pancreas; assay: Biodistribution in ddY mouse pancreas at 0.1 to 0.4 uCi, iv after 10 mins by gamma counting; format: ADME, organism-based; conditions: in vivo; outline: as §1
[24] = test system: Stomach; assay: Biodistribution in ddY mouse stomach assessed per organ at 0.1 to 0.4 uCi, iv after 10 mins by gamma counting; format: ADME, organism-based; conditions: in vivo; outline: as §1
[25] = test system: Lung; assay: Biodistribution in ddY mouse lung at 0.1 to 0.4 uCi, iv after 10 mins by gamma counting; format: ADME, organism-based; conditions: in vivo; outline: as §1
[26] = test system: Spleen; assay: Biodistribution in ddY mouse spleen at 0.1 to 0.4 uCi, iv after 10 mins by gamma counting; format: ADME, organism-based; conditions: in vivo; outline: as §1
[27] = test system: Intestine; assay: Biodistribution in ddY mouse intestine at 0.1 to 0.4 uCi, iv after 10 mins by gamma counting; format: ADME, organism-based; conditions: in vivo; outline: as §1
[28] = test system: Liver; assay: Biodistribution in ddY mouse liver at 0.1 to 0.4 uCi, iv after 10 mins by gamma counting; format: ADME, organism-based; conditions: in vivo; outline: as §1
[29] = test system: Kidney; assay: Biodistribution in ddY mouse kidney at 0.1 to 0.4 uCi, iv after 10 mins by gamma counting; format: ADME, organism-based; conditions: in vivo; outline: as §1
[30] = test system: Brain; assay: Biodistribution in ddY mouse brain at 0.1 to 0.4 uCi, iv after 10 mins by gamma counting; format: ADME, organism-based; conditions: in vivo; outline: as §1
[31] = test system: Blood; assay: Biodistribution in ddY mouse blood at 0.1 to 0.4 uCi, iv after 10 mins by gamma counting; format: ADME, organism-based; conditions: in vivo; outline: as §1
[32] = test system: Pancreas; assay: Biodistribution in ddY mouse pancreas at 0.1 to 0.4 uCi, iv after 2 mins by gamma counting; format: ADME, organism-based; conditions: in vivo; outline: as §1
[33] = test system: Heart; assay: Biodistribution in ddY mouse heart at 0.1 to 0.4 uCi, iv after 2 mins by gamma counting; format: ADME, organism-based; conditions: in vivo; outline: as §1
[34] = test system: Stomach; assay: Biodistribution in ddY mouse stomach assessed per organ at 0.1 to 0.4 uCi, iv after 2 mins by gamma counting; format: ADME, organism-based; conditions: in vivo; outline: as §1
[35] = test system: Lung; assay: Biodistribution in ddY mouse lung at 0.1 to 0.4 uCi, iv after 2 mins by gamma counting; format: ADME, organism-based; conditions: in vivo; outline: as §1
[36] = test system: Intestine; assay: Biodistribution in ddY mouse intestine at 0.1 to 0.4 uCi, iv after 2 mins by gamma counting; format: ADME, organism-based; conditions: in vivo; outline: as §1
[37] = test system: Spleen; assay: Biodistribution in ddY mouse spleen at 0.1 to 0.4 uCi, iv after 2 mins by gamma counting; format: ADME, organism-based; conditions: in vivo; outline: as §1
[38] = test system: Kidney; assay: Biodistribution in ddY mouse kidney at 0.1 to 0.4 uCi, iv after 2 mins by gamma counting; format: ADME, organism-based; conditions: in vivo; outline: as §1
[39] = test system: Liver; assay: Biodistribution in ddY mouse liver at 0.1 to 0.4 uCi, iv after 2 mins by gamma counting; format: ADME, organism-based; conditions: in vivo; outline: as §1
[40] = test system: Blood; assay: Biodistribution in ddY mouse blood at 0.1 to 0.4 uCi, iv after 2 mins by gamma counting; format: ADME, organism-based; conditions: in vivo; outline: as §1
[41] = test system: Brain; assay: Biodistribution in ddY mouse brain at 0.1 to 0.4 uCi, iv after 2 mins by gamma counting; format: ADME, organism-based; conditions: in vivo; outline: as §1
[42] = biological target: Amyloid-beta precursor protein (Homo sapiens, UniProt P05067); assay: Binding affinity to amyloid beta aggregate (unknown origin) by centrifugation method
Amyloid-beta precursor protein, sequence (P05067 whole entry): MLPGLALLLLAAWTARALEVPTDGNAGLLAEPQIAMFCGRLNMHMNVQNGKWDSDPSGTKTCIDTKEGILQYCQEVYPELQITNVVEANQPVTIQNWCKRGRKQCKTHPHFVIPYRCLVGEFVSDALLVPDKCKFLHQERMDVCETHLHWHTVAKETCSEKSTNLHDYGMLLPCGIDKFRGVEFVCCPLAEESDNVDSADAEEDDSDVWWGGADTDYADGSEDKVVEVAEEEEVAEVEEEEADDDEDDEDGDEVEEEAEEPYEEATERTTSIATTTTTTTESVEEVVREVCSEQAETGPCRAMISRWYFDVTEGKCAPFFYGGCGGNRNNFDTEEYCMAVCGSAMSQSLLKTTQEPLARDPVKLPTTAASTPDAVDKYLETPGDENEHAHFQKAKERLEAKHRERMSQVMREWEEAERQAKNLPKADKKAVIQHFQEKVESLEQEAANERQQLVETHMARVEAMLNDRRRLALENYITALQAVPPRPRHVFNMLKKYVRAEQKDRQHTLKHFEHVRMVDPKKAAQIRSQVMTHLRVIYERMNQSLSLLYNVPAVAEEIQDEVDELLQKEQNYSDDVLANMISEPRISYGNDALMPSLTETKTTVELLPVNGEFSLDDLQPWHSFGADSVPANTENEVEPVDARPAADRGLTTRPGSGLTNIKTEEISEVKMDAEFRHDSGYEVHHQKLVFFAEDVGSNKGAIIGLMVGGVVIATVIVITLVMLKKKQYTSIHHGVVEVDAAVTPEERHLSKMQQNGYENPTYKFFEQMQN
Outline: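 Aβ(1-42) aggregated at 0.25 mg/mL in pH 7.4 buffer (10 mM sodium phosphate, 1 mM EDTA), 37 °C for 42 h with shaking. [125I]ligand at 4–500 nM final (set with unlabelled compound) in 10% EtOH incubated with aggregates 2 h at room temperature. Centrifuged 16,000 rpm, 10 min; supernatant gamma-counted for bound/free ratio. Nonspecific binding with 10 µM unlabelled ligand. Kd and Bmax from Scatchard analysis.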

[43] = n-octanol-sodium phosphate buffer partition co-efficient, log D of the compound at pH 7.4 by shake flask method; format: physicochemical
Outline: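 Shake-flask partition between n-octanol and sodium phosphate buffer, pH 7.4, shaken 10 min at room temperature, then centrifuged. Weighed 0.5 mL samples of each layer counted. log D from the ratio of cpm per gram of octanol to cpm per gram of buffer; n = 3.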

COc1ccc2nc3cc([125I])ccc3c(OC)c2c1
Ratio [1]: 11.9 | Drug uptake [2]: 1.1 % ID/g | Drug uptake [3]: 1.1 % ID/g | Drug uptake [4]: 4.36 %ID | Drug uptake [5]: 2.04 % ID/g | Drug uptake [6]: 1.24 % ID/g | Drug uptake [7]: 20.17 % ID/g | Drug uptake [8]: 2.77 % ID/g | Drug uptake [9]: 5.8 % ID/g | Drug uptake [10]: 0.37 % ID/g | Drug uptake [11]: 1.77 % ID/g | Drug uptake [12]: 1.59 % ID/g | Drug uptake [13]: 1.33 % ID/g | Drug uptake [14]: 5.97 %ID | Drug uptake [15]: 3.28 % ID/g | Drug uptake [16]: 1.87 % ID/g | Drug uptake [17]: 16.78 % ID/g | Drug uptake [18]: 4.41 % ID/g | Drug uptake [19]: 13.65 % ID/g | Drug uptake [20]: 0.82 % ID/g | Drug uptake [21]: 2.59 % ID/g | Drug uptake [22]: 1.82 % ID/g | Drug uptake [23]: 2.03 % ID/g | Drug uptake [24]: 3.51 %ID | Drug uptake [25]: 3.37 % ID/g | Drug uptake [26]: 2.12 % ID/g | Drug uptake [27]: 6.41 % ID/g | Drug uptake [28]: 20.85 % ID/g | Drug uptake [29]: 4.69 % ID/g | Drug uptake [30]: 2.14 % ID/g | Drug uptake [31]: 2.19 % ID/g | Drug uptake [32]: 5.41 % ID/g | Drug uptake [33]: 5.83 % ID/g | Drug uptake [34]: 1.86 %ID | Drug uptake [35]: 5.95 % ID/g | Drug uptake [36]: 2.59 % ID/g | Drug uptake [37]: 3.75 % ID/g | Drug uptake [38]: 8.07 % ID/g | Drug uptake [39]: 18.77 % ID/g | Drug uptake [40]: 2.14 % ID/g | Drug uptake [41]: 4.41 % ID/g

CCN(CC)CCCC(C)Nc1c2ccc([125I])cc2nc2ccc(OC)cc12 (stereo not drawn)
pKd [42]: 7.32 | Drug uptake [2]: 3.96 % ID/g | Drug uptake [3]: 6.32 % ID/g | Drug uptake [4]: 1.24 %ID | Drug uptake [5]: 25.58 % ID/g | Drug uptake [6]: 11.17 % ID/g | Drug uptake [7]: 5.59 % ID/g | Drug uptake [8]: 12.19 % ID/g | Drug uptake [9]: 11.61 % ID/g | Drug uptake [10]: 0.28 % ID/g | Drug uptake [11]: 0.52 % ID/g | Drug uptake [12]: 7 % ID/g | Drug uptake [13]: 7.67 % ID/g | Drug uptake [14]: 1.48 %ID | Drug uptake [15]: 35.64 % ID/g | Drug uptake [16]: 10.88 % ID/g | Drug uptake [17]: 4.4 % ID/g | Drug uptake [18]: 13.93 % ID/g | Drug uptake [19]: 11.02 % ID/g | Drug uptake [20]: 0.24 % ID/g | Drug uptake [21]: 0.73 % ID/g | Drug uptake [22]: 13.09 % ID/g | Drug uptake [23]: 5.85 % ID/g | Drug uptake [24]: 1.33 %ID | Drug uptake [25]: 59.55 % ID/g | Drug uptake [26]: 9.38 % ID/g | Drug uptake [27]: 2.55 % ID/g | Drug uptake [28]: 9.7 % ID/g | Drug uptake [29]: 13.58 % ID/g | Drug uptake [30]: 0.33 % ID/g | Drug uptake [31]: 1.85 % ID/g | Drug uptake [32]: 4.76 % ID/g | Drug uptake [33]: 15.53 % ID/g | Drug uptake [34]: 1.18 %ID | Drug uptake [35]: 73.08 % ID/g | Drug uptake [36]: 1.89 % ID/g | Drug uptake [37]: 6.14 % ID/g | Drug uptake [38]: 10.23 % ID/g | Drug uptake [39]: 8.15 % ID/g | Drug uptake [40]: 4.21 % ID/g | Drug uptake [41]: 0.32 % ID/g | logD [43]: 1.11
